Results on twelve compounds are retold here after ChEMBL document CHEMBL3797182, “In vitro evaluation of imidazo[4,5-c]quinolin-2-ones as gametocytocidal antimalarial agents” (Bioorg Med Chem Lett, 2016).

For orientation: IC50 means the concentration that inhibits the measured activity by half.

Assay [1] relates to Plasmodium falciparum. Put plainly: Selectivity ratio of IC50 for chloroquine-sensitive late gametocytic stage (III to V) of Plasmodium falciparum 3D7 to IC50 for chloroquine-sensitive asexual blood stage of Plasmodium falciparum 3D7. In kind it is functional.
Assay [2] deals with Plasmodium falciparum. Put plainly: Gametocytocidal activity against chloroquine-sensitive late gametocytic stage (III to V) of Plasmodium falciparum 3D7 after 72 hrs by Alamar Blue assay. In kind it is functional, organism-based. As to conditions: 3D7, 72 h. Summed up: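 Late-stage (III–V) P. falciparum 3D7 gametocytes. AlamarBlue redox indicator reads cytosolic metabolic activity as a measure of gametocyte viability. 1536-well format, 11-point dose-response, duplicates. Torin 2 positive control, DMSO negative control.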
On the technique in general: Alamar Blue is a resazurin reagent that responds to reducing activity.

In the next assay the test system is HepG2. Put plainly: Cytotoxicity against human HepG2 cells assessed as cell viability after 24 hrs. Format: cell-based. As to conditions: HepG2, 24 h. Summed up: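 HepG2 cell viability as general cytotoxicity. 1536-well, 11-point dose-response in duplicate, top concentration 46 μM. Torin 2 positive control, DMSO negative control.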
Assay [3] has as its system Plasmodium falciparum. Put plainly: Antimalarial activity against chloroquine-sensitive asexual blood stage of Plasmodium falciparum 3D7 infected in RBC after 72 hrs by SYBR Green assay. In kind it is functional, organism-based. As to conditions: 3D7, 72 h. An outline of the steps: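 Asexual blood-stage P. falciparum 3D7 (chloroquine-sensitive) parasites. 1536-well format, 11-point dose-response, duplicate tests. Torin 2 served as positive control and DMSO as negative control.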

Assay [4] relates to Plasmodium falciparum. Put plainly: Gametocytocidal activity against Plasmodium falciparum after 72 hrs by Alamar Blue assay. In kind it is functional, organism-based.

`O=c1[nH]c2cnc3ccc(-c4ccc(Cl)cc4)cc3c2n1-c1cccc(C(F)(F)F)c1`: the “Ratio IC50” value in the assay on Plasmodium falciparum [1] was 1. For the same compound, the figures for the IC50 in the assay on Plasmodium falciparum [2], in the assay with HepG2 and in the assay with Plasmodium falciparum [3] were 3560 nM, over 45000 nM and 1690 nM, respectively.

For the compound `Cn1c(=O)n(-c2cccc(C(F)(F)F)c2)c2c3cc(-c4ccc(S(N)(=O)=O)cc4)ccc3ncc21`, the “Ratio IC50” value in the assay with Plasmodium falciparum [1] turned out to be 1. Further, the values for the IC50 in the assay on Plasmodium falciparum [2], with HepG2 and in the assay with Plasmodium falciparum [3] were 816 nM, over 45000 nM and 452 nM, respectively.

In the case of `NC(=O)c1ccc(-c2ccc3ncc4[nH]c(=O)n(-c5cccc(C(F)(F)F)c5)c4c3c2)cc1`, the “Ratio IC50” value in the assay on Plasmodium falciparum [1] was 1. Further, the results for the IC50 with Plasmodium falciparum [2], with HepG2 and with Plasmodium falciparum [3] were 294 nM, over 45000 nM and 109 nM, respectively.

Regarding `Cn1c(=O)n(-c2cccc(C(F)(F)F)c2)c2c3cc(-c4ccc(N)cc4)ccc3ncc21`, the “Ratio IC50” value in the assay with Plasmodium falciparum [1] is 1. Besides, the IC50 in the assay with Plasmodium falciparum [2] was 87 nM; with HepG2, 5530 nM; in the assay with Plasmodium falciparum [3], 86 nM.

As to `Cn1c(=O)n(-c2cccc(C(F)(F)F)c2)c2c3cc(-c4ccc(S(C)(=O)=O)cc4)ccc3ncc21`, the “Ratio IC50” value in the assay on Plasmodium falciparum [1] is reported as 1. Moreover, the IC50 in the assay with Plasmodium falciparum [2] was 855 nM; in the assay on HepG2, over 45000 nM; in the assay on Plasmodium falciparum [3], 578 nM.

Consider `Nc1ccc(-c2ccc3ncc4ccc(=O)n(-c5cccc(C(F)(F)F)c5)c4c3c2)cn1`, for which it took 8 nM to reach half-maximal inhibition in the assay with Plasmodium falciparum [4] (IC50).

For the compound `O=c1[nH]c2cnc3ccc(-c4ccc(O)cc4)cc3c2n1-c1cccc(C(F)(F)F)c1`, the “Ratio IC50” value in the assay on Plasmodium falciparum [1] came out at 1. Also, the results for the IC50 in the assay on Plasmodium falciparum [2], with HepG2 and in the assay with Plasmodium falciparum [3] were 1470 nM, 4060 nM and 781 nM, respectively.

In the case of `Nc1cccc(-c2ccc3ncc4[nH]c(=O)n(-c5cccc(C(F)(F)F)c5)c4c3c2)c1`, in the assay on Plasmodium falciparum [1], the “Ratio IC50” value is given as 1. Moreover, the IC50 with Plasmodium falciparum [2] was determined as 637 nM; in the assay with HepG2 it was 6170 nM; with Plasmodium falciparum [3], 275 nM.

On to `Cn1c(=O)n(-c2cccc(C(F)(F)F)c2)c2c3cc(-c4cccc(N)c4)ccc3ncc21`, for which the “Ratio IC50” value with Plasmodium falciparum [1] is given as 1. The figures for the IC50 in the assay on Plasmodium falciparum [2], in the assay on HepG2 and in the assay on Plasmodium falciparum [3] were 145 nM, 13900 nM and 77 nM, respectively.

As for `Cn1c(=O)n(-c2cccc(C(F)(F)F)c2)c2c3cc(-c4cccc(C#N)c4)ccc3ncc21`, the Ratio IC50 in the assay with Plasmodium falciparum [1] was 11.7. Besides, the figures for the IC50 with Plasmodium falciparum [2], in the assay on HepG2 and in the assay with Plasmodium falciparum [3] were 2160 nM, over 45000 nM and 184 nM, respectively.

`Cn1c(=O)n(-c2cccc(C(F)(F)F)c2)c2c3cc(-c4ccccc4)ccc3ncc21`: the Ratio IC50 in the assay with Plasmodium falciparum [1] came to 10.7. Moreover, the IC50 with Plasmodium falciparum [2] is 4710 nM; with HepG2, over 45000 nM; with Plasmodium falciparum [3], 442 nM.

In the case of `Cn1c(=O)n(-c2cccc(C(F)(F)F)c2)c2c3cc(-c4ccc(C(N)=O)cc4)ccc3ncc21`, the “Ratio IC50” value with Plasmodium falciparum [1] is on record as 10. Besides, the IC50 is 497 nM in the assay with Plasmodium falciparum [2], 4690 nM with HepG2 and 38 nM in the assay on Plasmodium falciparum [3].
